# Source: ChEMBL document CHEMBL3994624, “Antimalarial Pyrido[1,2-a]benzimidazoles: Lead Optimization, Parasite Life Cycle Stage Profile, Mechanistic Evaluation, Killing Kinetics, and in Vivo Oral Efficacy in a Mouse Model” (J Med Chem, 2017)
# Activity calls are given as the source filed them. The calls are words filed in the database; no cut-off is given here.
# Experiments:
# [1] = test system: Plasmodium falciparum; assay: Anti-plasmodial activity against chloroquine-sensitive Plasmodium falciparum NF54 by [3H]-hypoxanthine incorporation assay; assay type: functional
# Procedure, shortened: (§1)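 P. falciparum asexual blood-stage growth inhibition by [3H]hypoxanthine incorporation; chloroquine and artesunate run as reference drugs in every experiment; IC50 given as mean of ≥2 independent experiments.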
# [2] = test system: Plasmodium falciparum; assay: Ratio of IC50 for chloroquine-sensitive Plasmodium falciparum NF54 after 24 hrs to IC50 for chloroquine-sensitive Plasmodium falciparum NF54 after 72 hrs; assay type: functional
# [3] = test system: CHO; assay: Cytotoxicity against CHO cells after by MTT assay; assay type: cell-based; settings: Cricetulus griseus
# [4] = Kinetic solubility of the compound in FaSSIF at pH 6.5 after 2 hrs by shake flask method; assay type: physicochemical; settings: read-out: Kinetic_solubility
# [5] = test system: Ferriprotoporphyrin IX; assay: Inhibition of beta hematin formation in ring stage of chloroquine-sensitive Plasmodium falciparum NF54 assessed as increase in free heme level at 0.5 to 3 times IC50 after 36 hrs by UV-vis spectra analysis
# Procedure, shortened: (§2)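 Synchronized ring-stage parasites treated with increasing drug concentrations, then cellular fractionation. Free haem and haemozoin quantified as iron (fg/cell) and compared with untreated control; significance by p-values; parasite survival overlaid.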
# [6] = Selectivity index, ratio of IC50 for CHO cells to IC50 for chloroquine-sensitive Plasmodium falciparum NF54; assay type: toxicity; settings: hamster, read-out: Ratio IC50
# Procedure, shortened: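 Selectivity index = IC50 CHO / IC50 PfNF54.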
# [7] = test system: Plasmodium berghei; assay: Antimalarial activity against GFP-fused Plasmodium berghei ANKA liver stage infected in HuH7 cells pretreated for 1 hr followed by parasite infection at 1 uM after 48 hrs by luciferase reporter gene assay; assay type: functional, cell-based
# [8] = test system: Plasmodium berghei; assay: Antimalarial activity against GFP-fused Plasmodium berghei ANKA liver stage infected in HuH7 cells pretreated for 1 hr followed by parasite infection after 48 hrs by luciferase reporter gene assay; assay type: functional, cell-based; settings: Huh-7
# [9] = test system: Huh-7; assay: Cytotoxicity against human HuH7 cells at 1 to 10 uM after 48 hrs by Alamarblue assay; assay type: cell-based; settings: huh-7, 48 h
# [10] = test system: Ferriprotoporphyrin IX; assay: Inhibition of beta hematin formation in ring stage of chloroquine-sensitive Plasmodium falciparum NF54 assessed as decrease in haemozoin level at 0.5 to 3 times IC50 after 36 hrs by UV-vis spectra analysis; procedure, shortened: as §2
# [11] = test system: Plasmodium falciparum; assay: Anti-plasmodial activity against multidrug resistant Plasmodium falciparum K1 by [3H]-hypoxanthine incorporation assay; assay type: functional; procedure, shortened: as §1
# [12] = test system: Ferriprotoporphyrin IX; assay: Inhibition of beta hematin formation in water/NP40/DMSO solution after 5 hrs
# [13] = Metabolic stability in Balb/c mouse liver microsomes assessed as compound remaining at 1 uM in presence of NADPH after 30 mins by LC-MS/MS analysis; assay type: ADME, microsome; settings: read-out: Stability
# Procedure, shortened: (§3)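 Mouse and human liver microsomes; % compound remaining after 30 min.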
# [14] = test system: Plasmodium falciparum; assay: Ratio of IC50 for chloroquine-sensitive Plasmodium falciparum NF54 early 2/3 stage gametocytes to IC50 for chloroquine-sensitive Plasmodium falciparum NF54 late 4/5 stage gametocytes; assay type: functional
# Procedure, shortened: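 Early (stage II/III) and late (stage IV/V) gametocytes tested in parallel luciferase reporter assays; stage preference = EG IC50/LG IC50.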
# [15] = Volume of distribution in C57/Bl6 mouse at 2.5 mg/kg, iv by LC-MS method; assay type: ADME, organism-based; settings: in vivo
# Procedure, shortened: (§4)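 Mice (n=3) given a single intravenous dose of 2.5 mg/kg in dimethylacetamide:polyethylene glycol:propylene glycol/ethanol (4:1) at 1:3:6; 24 h sampling. Parameters were fitted by nonlinear mixed-effects two-compartment model with first-order elimination.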
# [16] = test system: Plasmodium berghei; assay: Antimalarial activity against GFP-fused Plasmodium berghei ANKA infected in mouse assessed as protection against parasitemia at 50 mg/kg, po administered once daily for 4 days measured 30 days post infection by light microscopy; assay type: functional, organism-based
# Procedure, shortened: (§5)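 P. berghei-infected mice, 3 per group. Compound formulated in 90/10 Tween80/ethanol (v/v), diluted 10-fold with water, given orally once daily at 4, 24, 48 and 72 h post-infection. Outcomes: % parasitemia reduction versus untreated control, mean survival days, and cured/infected. Mice with <40% reduction euthanized on day 4.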
# [17] = test system: Plasmodium berghei; assay: Antimalarial activity against GFP-fused Plasmodium berghei ANKA infected in mouse assessed as mouse mean survival days at 50 mg/kg, po administered once daily for 4 days; assay type: functional
# Procedure, shortened: (§6)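 P. berghei-infected mice (n=3 per dose) dosed orally once daily on 4 consecutive days at 4, 24, 48 and 72 h after infection; compound in 90/10 Tween80/ethanol (v/v) diluted 10-fold with water. Read-outs were % parasitemia reduction, mean survival time in days and cure; mice with <40% parasitemia reduction euthanized on day 4.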
# [18] = test system: Plasmodium berghei; assay: Antimalarial activity against GFP-fused Plasmodium berghei ANKA infected in mouse assessed as mouse mean survival days at 30 mg/kg, po administered once daily for 4 days; assay type: functional; procedure, shortened: as §6
# [19] = test system: Mus musculus; assay: AUC (0 to infinity) in C57/Bl6 mouse at 10 mg/kg, po administered via gavage by LC-MS method; assay type: ADME, organism-based; parameters: dose 10 mg/kg, route oral, time infinity; settings: in vivo
# Procedure, shortened: (§7)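 Mice (n=3) given a single oral dose of 10 mg/kg as a suspension in […] HPMC; plasma sampled over 24 h. Parameters were estimated by nonlinear mixed-effects modelling with a two-compartment disposition model, first-order absorption and elimination.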
# [20] = Oral bioavailability in C57/Bl6 mouse at 10 mg/kg administered via gavage by LC-MS method; assay type: ADME, organism-based; settings: in vivo; procedure, shortened: as §7
# [21] = test system: Plasmodium berghei; assay: Antimalarial activity against GFP-fused Plasmodium berghei ANKA infected in mouse assessed as reduction in parasitemia at 30 mg/kg, po administered once daily for 4 days by flow cytometry relative to control; assay type: functional; parameters: scale not given: the % may be the effect or the level left; procedure, shortened: as §5
# [22] = Half life in C57/Bl6 mouse at 2.5 mg/kg, iv by LC-MS method; assay type: ADME, organism-based; settings: in vivo; procedure, shortened: as §4
# [23] = test system: Plasmodium berghei; assay: Antimalarial activity against GFP-fused Plasmodium berghei ANKA infected in mouse assessed as reduction in parasitemia at 50 mg/kg, po administered once daily for 4 days by flow cytometry relative to control; assay type: functional; parameters: scale not given: the % may be the effect or the level left; procedure, shortened: as §5
# [24] = test system: Plasmodium berghei; assay: Antimalarial activity against GFP-fused Plasmodium berghei ANKA infected in mouse assessed as protection against parasitemia at 3 mg/kg, po administered once daily for 4 days measured 30 days post infection by light microscopy; assay type: functional, organism-based; procedure, shortened: as §5
# [25] = Half life in C57/Bl6 mouse at 10 mg/kg, po administered via gavage by LC-MS method; assay type: ADME, organism-based; settings: in vivo; procedure, shortened: as §7
# [26] = Cmax in C57/Bl6 mouse at 10 mg/kg, po administered via gavage by LC-MS method; assay type: ADME, organism-based; parameters: dose 10 mg/kg, route oral; settings: in vivo; procedure, shortened: as §7
# [27] = Tmax in C57/Bl6 mouse at 10 mg/kg, po administered via gavage by LC-MS method; assay type: ADME, organism-based; settings: in vivo; procedure, shortened: as §7
# [28] = test system: Plasmodium berghei; assay: Antimalarial activity against GFP-fused Plasmodium berghei ANKA infected in mouse assessed as protection against parasitemia at 30 mg/kg, po administered once daily for 4 days measured 30 days post infection by light microscopy; assay type: functional, organism-based; procedure, shortened: as §5
# [29] = test system: Plasmodium berghei; assay: Antimalarial activity against GFP-fused Plasmodium berghei ANKA infected in mouse assessed as protection against parasitemia at 10 mg/kg, po administered once daily for 4 days measured 30 days post infection by light microscopy; assay type: functional, organism-based; procedure, shortened: as §5
# [30] = Clearance in C57/Bl6 mouse at 2.5 mg/kg, iv by LC-MS method; assay type: ADME, organism-based; settings: in vivo; procedure, shortened: as §4
# [31] = Metabolic stability in human liver microsomes assessed as compound remaining at 1 uM in presence of NADPH after 30 mins by LC-MS/MS analysis; assay type: ADME, microsome; settings: read-out: Stability; procedure, shortened: as §3
# [32] = test system: Plasmodium berghei; assay: Antimalarial activity against GFP-fused Plasmodium berghei ANKA infected in mouse assessed as reduction in parasitemia at 3 mg/kg, po administered once daily for 4 days by flow cytometry relative to control; assay type: functional; parameters: scale not given: the % may be the effect or the level left; procedure, shortened: as §5
# [33] = test system: Plasmodium falciparum; assay: Anti-plasmodial activity against chloroquine-sensitive Plasmodium falciparum NF54 late 4/5 stage gametocytes assessed as reduction in ATP levels after 24 hrs by BacTiter-Glo reagent based bioluminescence assay; assay type: functional; settings: NF54, 24 h
# [34] = test system: Mus musculus; assay: AUC (0 to infinity) in C57/Bl6 mouse at 2.5 mg/kg, iv by LC-MS method; assay type: ADME, organism-based; parameters: dose 2.5 mg/kg, time infinity, route intravenous; settings: in vivo; procedure, shortened: as §4
# [35] = test system: Plasmodium berghei; assay: Antimalarial activity against GFP-fused Plasmodium berghei ANKA infected in mouse assessed as mouse mean survival days at 3 mg/kg, po administered once daily for 4 days; assay type: functional; procedure, shortened: as §6
# [36] = test system: Plasmodium berghei; assay: Antimalarial activity against GFP-fused Plasmodium berghei ANKA infected in mouse assessed as mouse mean survival days at 10 mg/kg, po administered once daily for 4 days; assay type: functional; procedure, shortened: as §6
# [37] = test system: Plasmodium berghei; assay: Antimalarial activity against GFP-fused Plasmodium berghei ANKA infected in mouse assessed as reduction in parasitemia at 10 mg/kg, po administered once daily for 4 days by flow cytometry relative to control; assay type: functional; parameters: scale not given: the % may be the effect or the level left; procedure, shortened: as §5
# [38] = test system: Plasmodium berghei; assay: Antimalarial activity against GFP-fused Plasmodium berghei ANKA infected in mouse assessed as protection against parasitemia at 12.5 mg/kg, po administered once daily for 4 days measured 30 days post infection by light microscopy; assay type: functional, organism-based
# [39] = test system: Plasmodium berghei; assay: Antimalarial activity against GFP-fused Plasmodium berghei ANKA infected in mouse assessed as protection against parasitemia at 25 mg/kg, po administered once daily for 4 days measured 30 days post infection by light microscopy; assay type: functional, organism-based
# [40] = test system: Ferriprotoporphyrin IX; assay: Inhibition of beta hematin formation in ring stage of chloroquine-sensitive Plasmodium falciparum NF54 assessed as increase in free heme level after 36 hrs by UV-vis spectra analysis; procedure, shortened: as §2
# [41] = test system: Ferriprotoporphyrin IX; assay: Inhibition of beta hematin formation in ring stage of chloroquine-sensitive Plasmodium falciparum NF54 assessed as decrease in haemozoin level after 36 hrs by UV-vis spectra analysis; procedure, shortened: as §2
# [42] = test system: Plasmodium berghei; assay: Antimalarial activity against GFP-fused Plasmodium berghei ANKA infected in mouse assessed as protection against parasitemia at 6 mg/kg, po administered once daily for 4 days measured 30 days post infection by light microscopy; assay type: functional, organism-based
smiles,measurement,setting,value
N#Cc1c(-c2ccc(C(F)(F)F)cc2)c(F)c(NCCN2CCC(O)C2)n2c1nc1ccccc12 (configuration not stated),IC50,[1],190 nM
same,Ratio IC50,[2],22
same,IC50,[3],206000 nM
same,solubility kinetic at 2 h,[4],80 µM
same,inhibition,[5],inactive
same,selectivity ratio,[6],1080
same,Activity,[7],Active
same,IC50,[8],1420 nM
same,Activity,[9],Non-Toxic
same,inhibition,[10],inactive
same,IC50,[11],170 nM
same,IC50,[12],120000 nM
same,"remaining at 0.5 h, 1 µM",[13],37%
CCNCCNc1cc(-c2ccc(C(F)(F)F)cc2)c(C#N)c2nc3cc(Cl)c(Cl)cc3n12,Ratio IC50,[14],1.2
same,Vd,[15],26 L/kg
same,Activity,[16],Active
same,IC50,[1],20 nM
same,Ratio IC50,[2],1.5 - 2
same,MSD,[17],30 days
same,MSD,[18],30 days
same,AUC,[19],2.63 µM·h
same,IC50,[3],3390 nM
same,bioavailability,[20],< 15%
same,Activity,[21],99.7%
same,half-life,[22],15 h
same,Activity,[23],98%
same,Activity,[24],inactive
same,half-life,[25],15 h
same,Cmax,[26],70 nM
same,solubility kinetic at 2 h,[4],10 µM
same,selectivity ratio,[6],188
same,Tmax,[27],10 h
same,Activity,[28],Active
same,Activity,[29],inactive
same,clearance,[30],21 mL/min/kg
same,"remaining at 0.5 h, 1 µM",[31],95%
same,Activity,[9],Non-Toxic
same,Activity,[32],99.5%
same,IC50,[33],720 nM
same,IC50,[11],20 nM
same,AUC,[34],4.27 µM·h
same,MSD,[35],17 days
same,MSD,[36],18 days
same,Activity,[37],99.6%
same,"remaining at 0.5 h, 1 µM",[13],81%
CCNCCNc1cc(-c2ccc(C(F)(F)F)cc2)c(C#N)c2nc3ccccc3n12,Activity,[38],inactive
same,Activity,[16],inactive
same,Activity,[39],inactive
same,Activity,[24],inactive
same,inhibition,[40],Dose-dependent effect
same,inhibition,[41],Dose-dependent effect
same,Activity,[42],inactive
